Assay results: ChEMBL document CHEMBL1154888, “Discorhabdins from the Korean marine sponge Sceptrella sp” (J Nat Prod, 2010)
In brackets after ≈: the same amount, converted by molar mass.

Tests used:
Bacillus subtilis = assay: Antibacterial activity against Bacillus subtilis ATCC 6633; type: functional
Staphylococcus aureus = assay: Antibacterial activity against Staphylococcus aureus […]; type: functional
Micrococcus luteus = assay: Antibacterial activity against Micrococcus luteus IFO 12708; type: functional
Escherichia coli = assay: Antibacterial activity against Escherichia coli ATCC 25922; type: functional
Proteus vulgaris = assay: Antibacterial activity against Proteus vulgaris ATCC 3851; type: functional
Salmonella enterica = assay: Antibacterial activity against Salmonella Typhimurium ATCC 14028; type: functional, Salmonella enterica subsp. enterica serovar Typhimurium
K562 = assay: Cytotoxicity against human K562 cells assessed as viable cells after 72 hrs by MTS/PMS assay; type: functional, cell-based; settings: K562, 72 h
Sortase A = biological target: T1, Sortase A (Staphylococcus aureus, UniProt Q9S446); assay: Inhibition of Staphylococcus aureus sortase A after 1 hr in the presence of fluorescent peptide Dabcul-QALPETGEE-Edans by fluorimetry
T1 sequence (Q9S446 whole entry): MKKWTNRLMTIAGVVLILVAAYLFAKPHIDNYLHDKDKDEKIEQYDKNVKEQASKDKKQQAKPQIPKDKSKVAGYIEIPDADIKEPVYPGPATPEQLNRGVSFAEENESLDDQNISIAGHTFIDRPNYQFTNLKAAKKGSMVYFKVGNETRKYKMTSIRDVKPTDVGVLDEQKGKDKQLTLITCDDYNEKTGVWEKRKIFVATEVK
Summary of the method: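 p-Hydroxymercuribenzoic acid (p-HMB) run alongside as the positive control.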

[1] = biological target: T2, Sortase A (Staphylococcus aureus) (UniProt Q9S446); assay: Selectivity ratio, inhibition of recombinant sortase A from Staphylococcus aureus of drug over the para-(hydroxymercury)benzoic acid sodium salt
T2 sequence (whole entry): T1 sequence (Q9S446 whole entry)

SMILES | MIC (Bacillus subtilis) [µg/mL] | MIC (Staphylococcus aureus) [µg/mL] | MIC (Micrococcus luteus) [µg/mL] | MIC (Escherichia coli) [µg/mL] | MIC (Proteus vulgaris) [µg/mL] | MIC (Salmonella enterica) [µg/mL] | IC50 (K562) [µM] | IC50 (Sortase A) [µM] | Selectivity ratio [1]
O=C1C=CC2(C=C1)CCNC1=C2C2=NCCc3c[nH]c(c32)C1=O [DIDEBROMODISCORHABDIN C] | > 100 | > 100 | > 100 | > 100 | > 100 | > 100 | 21 | 127 | 
O=C1C(NCCc2ccc(O)cc2)=CC2=NCCc3c[nH]c1c32 [MAKALUVAMINE D] | 25 (≈ 81.3 µM) | > 100 | 50 (≈ 163 µM) | > 100 | > 100 | 100 (≈ 325 µM) | 24.6 | 148 | 
O=C1C2=C3C4=[N+](CCc5c[nH]c1c54)C1[C@H](O)CC(=O)[C@@]3(C[C@@H](O)N2)[C@H]1O | > 100 | > 100 | 50 | > 100 | > 100 | > 100 | 2.2 | 6.5 | 10
CO[C@H]1C2C(=O)C=C3S[C@H]4C[C@]31C1=C(N4)C(=O)c3[nH]cc4c3C1=[N+]2CC4 | 50 | 50 | 12.5 | > 100 | 100 | 100 | 2.5 | 146 | 
O=C1C2=C3C4=[N+](CCc5c[nH]c1c54)C1C[C@@]34C[C@@H](N2)SC4=C[C@H]1O | 25 | > 100 | 25 | > 100 | 50 | > 100 | 2.1 | 75.7 | 
O=C1C2=C(C3=NCCc4c[nH]c1c43)C1(C=C(Br)C(O)C(Br)=C1)CCN2 (centres undefined) [DIHYDRODISCORHABDIN C] | 100 (≈ 215 µM) | > 100 | 100 (≈ 215 µM) | > 100 | > 100 | > 100 | 20.2 | > 300 | 
O=C1C(Br)=CC2(C=C1Br)CCNC1=C2C2=NCCc3c[nH]c(c32)C1=O [DISCORHABDIN C] | 25 (≈ 54 µM) | > 100 | 12.5 (≈ 27 µM) | > 100 | 50 (≈ 108 µM) | > 100 | 25.2 | 165 | 
O=C1C(NC2Cc3cc(Br)c(O)cc3S2)=CC2=NCCc3c[nH]c1c32 (centres undefined) [MAKALUVAMINE F] | 12.5 (≈ 30 µM) | 50 (≈ 120 µM) | 3.12 (≈ 7.51 µM) | > 100 | 25 (≈ 60.1 µM) | 100 (≈ 240 µM) | 8.9 | 175 | 
O=C1C=C2S[C@H]3C[C@]2(C=C1Br)C1=C(N3)C(=O)c2[nH]cc3c2C1=NCC3 [(+)-DISCORHABDIN B] | 12.5 (≈ 30.2 µM) | 50 (≈ 121 µM) | 25 (≈ 60.3 µM) | > 100 | 3.12 (≈ 7.54 µM) | 100 (≈ 241 µM) | 7.2 | 132 | 
O=C1C2=C3C4=[N+](CCc5c[nH]c1c54)C1[C@H](O)C=C4S[C@@H](C[C@@]43[C@H]1O)N2 | 100 | > 100 | 25 | > 100 | 50 | > 100 | 2.5 | 192 | 
O=C1C=C[C@@]23C[C@@H](NC4=C2C2=NCCc5c[nH]c(c52)C4=O)SC3=C1 [1-DEBROMODISCORHABDIN B] | 12.5 (≈ 37.3 µM) | 25 (≈ 74.5 µM) | 25 (≈ 74.5 µM) | > 100 | 50 (≈ 149 µM) | 50 (≈ 149 µM) | 25 | 160 | 
COc1cccc2c1C(=O)c1c(O)c3c(c(O)c1C2=O)C[C@@](O)(C(=O)CO)C[C@@H]3O[C@H]1C[C@H](N)[C@H](O)[C@H](C)O1 [DOXORUBICIN] |  |  |  |  |  |  | 8.5 |  | 
CC1(C)S[C@@H]2[C@H](NC(=O)[C@H](N)c3ccccc3)C(=O)N2[C@H]1C(=O)O [AMPICILLIN] | 1.56 (≈ 4.46 µM) | 1.56 (≈ 4.46 µM) | 1.56 (≈ 4.46 µM) | 12.5 (≈ 35.8 µM) | 3.12 (≈ 8.93 µM) | 3.12 (≈ 8.93 µM) |  |  | 
O=C1C2=C3C4=[N+](CCc5c[nH]c1c54)C1C[C@@]34C[C@@H](N2)SC4=CC1=O | 25 | 100 | 6.25 | > 100 | > 100 | > 100 | 6.1 |  | 
O=C1C2=C3C4=[N+](CCc5c[nH]c1c54)C1C(=O)C=C4S[C@@H](C[C@@]43[C@H]1O)N2 | 25 | 50 | 12.5 | > 100 | 100 | 100 | 4.5 | 130 | 
O=C1C=C[C@]2(C=C1Br)CCNC1=C2C2=NCCc3c[nH]c(c32)C1=O | 50 (≈ 130 µM) | 100 (≈ 260 µM) | 50 (≈ 130 µM) | > 100 | 25 (≈ 65.1 µM) | 50 (≈ 130 µM) | 1.3 | 186 | 
